Results taken from the RNAGym collection of RNA variant scans (doi:10.1038/s41586-018-0170-7).

B1: tRNA (parent)
chain: GUUCCGUUGGCGUAAUGGUAACGCGUCUCCCUCCUAAGGAGAAGACUGCGGGUUCGAGUCCCGUACGGAACG

Variants of: B1
Experiment: yeast fitness, log relative to wild type (ln ratio); higher = fitter; tRNA-Arg(CCU), competitive growth, 37 C, 1 M NaCl
Summary of the method: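 A combinatorial tRNA-Arg(CCU) variant library was carried on a HIS3 centromeric plasmid in BY4742 lacking the chromosomal gene, from two independent transformations. Pools grew 4 generations in SC-HIS at 30 °C, then ~6.5 generations (~26.5 h) in SC-HIS 1M NaCl at 37 °C, with three outputs per input. Variants were counted by 125 bp paired-end Illumina sequencing. Fitness is ln of each genotype's generations (OD-scaled log2 output/input frequency, inverse-variance weighted across replicates) over the wild-type's.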

Row | Variant | yeast fitness (ln)
1 | C27U A43C A70G C71U | -0.112
2 | C27U C46U C66A A69G A70U C71U | -0.396
3 | G6U C66A A69G | 0.00209
4 | C27U A43C C46U C66A A69G A70U C71U | -0.366
5 | G6U C27U A43C C66U A69G C71U | -0.395
6 | C27U C66U | -0.134
7 | C27U C66A | -0.0595
8 | G6U C27U C46U C66U A69G C71U | -0.543
9 | G6U C27U C46U C66A A69G A70U C71U | -0.328
10 | C27U A43C C46U C66A A69G C71U | -0.317
11 | G6U C66U A70U C71U | -0.315
12 | G6U C27U A43C C66U A70U C71U | -0.372
13 | C27U A43C C46U C66U A70U | -0.109
14 | C27U A43C C46U C66U A70G | -0.115
15 | G6U C27U A43C C66A | -0.0198
16 | G6U C27U A43C C66U | -0.227
17 | G6U C27U C46U A69G C71U | -0.314
18 | A43C A69G C71U | -0.138
19 | A43C C46U C66A A70G C71U | -0.0713
20 | C27U A69G | -0.0417
21 | C27U C66U A69G | -0.241

Row | Variant | yeast fitness (ln)
22 | C27U A43C C66U A69G A70G C71U | -0.318
23 | C27U A43C C46U C71U | -0.0385
24 | G6U C66U A70G C71U | -0.168
25 | G6U C27U A43C C66A A69G A70U C71U | -0.389
26 | A43C C46U A69G A70G | -0.0166
27 | A43C C46U A69G A70U | -0.133
28 | C27U A43C C66U A69G A70U C71U | -0.37
29 | C27U A43C C66A A69G A70U C71U | -0.513
30 | C27U C46U C66A A69G A70G | -0.124
31 | C27U C46U C66A A69G A70U | -0.104
32 | C27U C71U | -0.0403
33 | C27U A43C C46U | -0.00723
34 | C27U A43C C71U | -0.114
35 | A43C A69G A70U C71U | -0.337
36 | G6U C46U C66U A70U C71U | -0.302
37 | G6U C27U A69G C71U | -0.342
38 | C27U C46U C66A A70G | -0.0605
39 | C27U C46U C66A A70U | -0.0577
40 | C27U A43C C66U A69G A70G | -0.255
41 | C27U A43C C66U A69G A70U | -0.361
42 | C27U A43C C66U A70G | -0.227

Row | Variant | yeast fitness (ln)
43 | C27U A43C C66U A70U | -0.147
44 | G6U C27U C66U | -0.321
45 | G6U C27U C66A | -0.0293
46 | C27U A43C A70G | -0.0631
47 | C27U A43C A70U | -0.185
48 | A43C C46U C66A | -0.0152
49 | G6U C46U C66A A69G A70U | -0.302
50 | G6U C46U C66A A69G A70G | -0.00994
51 | C27U C66A A69G C71U | -0.184
52 | C27U C46U A70U C71U | -0.205
53 | C27U C66A C71U | -0.117
54 | C27U A43C A69G A70U | -0.204
55 | C27U A43C A69G A70G | -0.235
56 | C27U A43C C46U C66U A69G C71U | -0.361
57 | C27U A43C C46U C66A A69G A70G | -0.0756
58 | C27U A43C C46U C66A A69G A70U | -0.156
59 | G6U C27U C46U C66A A70U C71U | -0.213
60 | G6U C27U A69G A70U | -0.214
61 | G6U C27U A69G A70G | -0.33
62 | C27U A43C C46U C66U A70U C71U | -0.333
63 | C27U A69G A70G C71U | -0.223

Row | Variant | yeast fitness (ln)
64 | G6U C46U C66A A70G C71U | -0.15
65 | A43C | 0.000879
66 | G6U C66U A69G A70G C71U | -0.293
67 | G6U C27U C66U C71U | -0.256
68 | C27U C66U A69G C71U | -0.313
69 | G6U C27U C66U A70G C71U | -0.37
70 | C27U C46U C66U A69G A70U C71U | -0.485
71 | G6U C66A A70G C71U | -0.233
72 | G6U C27U C71U | -0.222
73 | G6U C27U A43C C66U A69G A70G C71U | -0.473
74 | G6U C46U C66A A69G C71U | -0.0515
75 | G6U C27U A43C C46U C66U A69G C71U | -0.432
76 | A43C C46U C66A A69G A70U C71U | -0.341
77 | C27U A43C C46U C66U A70G C71U | -0.206
78 | G6U C27U A69G | -0.222
79 | G6U C27U C46U C66U A70G | -0.207
80 | G6U C27U C46U C66U A70U | -0.19
81 | G6U C27U C46U A69G A70U C71U | -0.457
82 | G6U C66U A69G | -0.527
83 | C27U A43C C46U C66U | -0.217
84 | C27U A43C C46U C66A | -0.0786
